Data reported in paper PMC10240386 (Cell chemical biology, 2023).
Where two headings read alike, the source gives them in different places.

Legend:
human i-20S β5i = human i-20S β5i (Homo sapiens, UniProt P20618+P28062); assay: Proteasome IC50 determination, human i-20S β5i; type: biochemical
In short: (§1)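 Human i-20S (0.4 nM) assayed in 20 mM HEPES, 0.5 mM EDTA, 0.1 mg/mL BSA, pH 7.5, with 0.02% SDS and 15 µM Ac-ANW-AMC. Pf20S (1 nM) assayed in 50 mM Tris, 5 mM MgCl2, 1 mM DTT, pH 7.4, with 12 nM PA28α, 0.5 µM WLW-VS and 25 µM suc-LLVY-AMC. Test compound given as a 3-fold series, 100–0.0017 µM final. AMC read at 360/460 nm for 1–2 h; velocities fitted to a dose-response equation. Run in duplicate or triplicate.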

Dd2β6^A117D = assay: Parasite growth inhibition assay, erythrocytic stage; type: cell-based, Plasmodium falciparum; conditions: for EC50: Plasmodium falciparum, 72 h, read-out: EC50 Dd2β6^A117D; for fold more resistant / reduced potency, Dd2β6^A117D versus parental Dd2: EC50 ratio
HepG2 cells = assay: HepG2 cell viability assay; type: cell-based; conditions: read-out: HepG2
[1] = tested on: Pf strains Cam3.I^rev and Cam3.I^R539T; assay: Extended RSA / parasite regrowth assay; type: cell-based, Plasmodium falciparum; conditions: 6 h pulse as in RSA, parasitemia on day 7, ART-sensitive and ART-resistant lines
In short: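 Cultures repeatedly sorbitol-synchronized, then Percoll-sorbitol enriched for late stages, allowed 3 h reinvasion and sorbitol-treated again to give 0–3 h rings. Rings plated at 0.5% parasitemia and exposed to test compound (700 or 800 nM) for 6 h, then washed. Transferred into 3 mL culture for seven days; parasitemia scored by microscopy on day 7.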

Pf Dd2^WT = assay: Parasite growth inhibition assay, erythrocytic stage; type: cell-based, Plasmodium falciparum; conditions: for EC50: read-out: EC50 Pf Dd2^WT; for inhibition of Pf growth: strain not stated in text (Figure 5A)
Dd2β5^A49S = assay: as above; type: cell-based, Plasmodium falciparum; conditions: for EC50: Plasmodium falciparum, 72 h, read-out: EC50 Dd2β5^A49S; for fold more resistant / reduced potency, Dd2β5^A49S versus parental Dd2: EC50 ratio
human c-20S β5c = human c-20S β5c (Homo sapiens, UniProt P20618+P28074); assay: Proteasome IC50 determination, human c-20S β5c; type: biochemical
In short: as §1, with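 “c-20S (0.2” for “i-20S (0.4”, “25” for “15”, “suc-LLVY-AMC.” for “Ac-ANW-AMC.”, “h; linear” for “h;”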

i-20S/PA28α = assay: Degradation of the modified β-casein by i-20S; type: biochemical, human; conditions: β-casein pre-incubated with 100 μM compound, hemin and ascorbate; for degradation of β-casein by i-20S/PA28α, dialyzed set: then dialyzed; for degradation of β-casein by i-20S/PA28α, non-dialyzed control: not dialyzed
[2] = tested on: DHA-resistant clones DR1, DR2, DR4 derived from Dd2; assay: Standard 72-h in vitro assay on DHA-resistant clones; type: cell-based, Plasmodium falciparum; conditions: standard 72-h assay
Pf20S β5 = Pf20S β5 (Plasmodium falciparum, UniProt A0A5K1K7U1+Q8IJT1); assay: biochemical; type: biochemical; conditions: for activity against Pf20S: Pf20S β5
[3] = tested on: P. berghei G2025^R551T (K13^R551T); assay: Modified Peters' 4-day suppressive test for recrudescence, ART-resistant strain; type: in vivo, Swiss Webster mice; conditions: ART 50 mg/kg, ATZ4 100 mg/kg i.p. day 0 to day 2
[4] = tested on: Pf Dd2 proteins and peptides; type: cell-based, Plasmodium falciparum; conditions: 700 nM for 6 h, Cy3-alkyne click, in-gel fluorescence
Dd2β6^A117DK13^R539T = assay: Parasite growth inhibition, dual resistant strain; type: cell-based, Plasmodium falciparum; conditions: EC50 fold change, three experiments (Figure 6B)
[5] = tested on: Pf20S β5 in lysate of Dd2^WT; assay: Blocking of MV151 labeling in parasite lysate; type: binding, Plasmodium falciparum; conditions: 1 h preincubation of Dd2^WT lysate
In short: (§2)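 Dd2 wild-type or mutant parasite pellets lysed on ice for 1 h in 50 mM Tris-HCl, 5 mM MgCl2, 1 mM DTT, pH 7.4, then centrifuged; protein quantified by BCA. 5–10 µg of lysate protein preincubated with test compound for 1 h at 37°C. MV151 added at 2 µM final for a further 1 h at 37°C, protected from light. Run on 12% Bis-Tris SDS-PAGE and scanned at Cy3/TAMRA (λex 532, λem 560 nm).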

Pf20Sβ5^A49S = assay: Blocking of MV151 labeling in parasite lysate; type: binding, Plasmodium falciparum; conditions: 1 h preincubation of Dd2β5^A49S lysate
In short: as §2

Pf20Sβ6^A117D = assay: Blocking of MV151 labeling in parasite lysate; type: binding, Plasmodium falciparum; conditions: 1 h preincubation of Dd2β6^A117D lysate
In short: as §2

P. berghei ANKA lux = assay: In vivo efficacy in mice infected with P. berghei ANKA lux; parameters: species or system Swiss Webster mice; conditions: 20 mg/kg i.p. once daily day 3 to day 6, luminescence on day 7; positive control
[6] = Plasmodium falciparum, DD2, Erythrocyte, 72 h

Row | SMILES | IC50 (human i-20S β5i) [µM] | EC50 (Dd2β6^A117D) [µM] | parasite regrowth after pulse [1] | EC50 (Pf Dd2^WT; [6]) [µM] | EC50 (Dd2β5^A49S) [µM] | IC50 (human c-20S β5c) [µM] | susceptibility of DHA-resistant clones compared with WT Dd2 [2] | IC50 (Pf20S β5) [µM] | labeling of parasite proteins and peptides [4] | activity against Pf20S (Pf20S β5) | other results
1 | C[C@H]1[C@@H](CC(N)=O)O[C@@H]2O[C@@]3(C)CC[C@H]4[C@H](C)CC[C@@H]1[C@@]24OO3 [ART1, 2-((3R,5aS,6R,8aS,9R,10R,12R,12aR)-3,6,9-trimethyldecahydro-12H-3,12-epoxy[1,2]dioxepino[4,3-i]isochromen-10-yl)acetamide] | > 100 | 0.0279 ± 0.011 | re-established normal growth | 0.0437 ± 0.0127 | 0.0302 ± 0.0026 | > 100 | modestly resistant | 9.2 |  |  | activity against human proteasomes (human i-20S β5i; hu i-20S): inactive; EC50 (HepG2 cells; Homo sapiens, HepG2, 72 h): > 100 µM; activity against human proteasomes (human c-20S β5c; hu c-20S): inactive; degradation of β-casein by i-20S/PA28α, dialyzed set (i-20S/PA28α): unimpeded degradation of β-casein
2 | C[C@@H]1CC[C@H]2[C@@H](C)C(=O)O[C@@H]3O[C@@]4(C)CC[C@@H]1[C@]32OO4 [ART, artemisinin, reference compound] |  |  |  |  |  |  |  |  | minimal labeling of proteins and peptides |  | mice with positive blood smear on day 6 [3]: 20%; mice with positive blood smear on day 8 [3]: 40%; mice with positive blood smear on day 10 [3]: 100%
3 | C[C@H]1[C@@H](CC(=O)NCC(=O)N[C@@H](CC(=O)NC(C)(C)C)C(=O)NCCNC(=O)c2cc(-c3ccccc3F)ccc2F)O[C@@H]2O[C@@]3(C)CC[C@H]4[C@H](C)CC[C@@H]1[C@@]24OO3 [ATZ2, (S)-N4-(tert-butyl)-N1-(2-(2′,4-difluoro-[1,1′-biphenyl]-3-carboxamido)ethyl)-2-(2-(2-((3R,5aS,6R,8aS,9R,10R,12R,12aR)-3,6,9-trimethyldecahydro-12H-3,12-epoxy[1,2]dioxepino[4,3-i]isochromen-10-yl)acetamido)acetamido)succinamide] | 0.073 ± 0.019 | 0.0044 ± 0.0011 |  | 0.003 ± 0.0006 | 0.0109 ± 0.0026 | 0.21 ± 0.04 |  | 0.0029 ± 0.0006 |  | potency comparable with that of PI01 | fold improvement over PI01 against Dd2β6^A117D (Dd2β6^A117D): ≥ 5 fold; fold more resistant / reduced potency, Dd2β6^A117D versus parental Dd2 (Dd2β6^A117D): ≤ 2.9 fold; times more potent than ART1 against Dd2 (Pf Dd2^WT; EC50 ratio): 10 times; fold improvement over PI01 against Dd2β5^A49S (Dd2β5^A49S): > 100 fold; fold more resistant / reduced potency, Dd2β5^A49S versus parental Dd2 (Dd2β5^A49S): ≤ 3.6 fold; degradation of β-casein by i-20S/PA28α, non-dialyzed control (i-20S/PA28α): inhibited the degradation of β-casein
4 | C[C@H]1[C@@H](CC(=O)N[C@@H](CCCN=[N+]=[N-])C(=O)N[C@@H](CC(=O)NC(C)(C)C)C(=O)NCCNC(=O)c2cc(-c3ccccc3F)ccc2F)O[C@@H]2O[C@@]3(C)CC[C@H]4[C@H](C)CC[C@@H]1[C@@]24OO3 [ATZ-P1, (S)-2-((S)-5-azido-2-(2-((3R,5aS,6R,8aS,9R,10R,12R,12aR)-3,6,9-trimethyldecahydro-12H-3,12-epoxy[1,2]dioxepino[4,3-i]isochromen-10-yl)acetamido)pentanamido)-N^4-(tert-butyl)-N^1-(2-(2′,4-difluoro-[1,1′-biphenyl]-3-carboxamido)ethyl)succinimide] |  |  |  |  |  |  |  |  | substantial labeling of proteins and peptides | highly potent inhibitors | inhibition of Pf growth (Pf Dd2^WT): highly potent inhibitors
5 | C[C@H]1[C@@H](O)O[C@@H]2O[C@@]3(C)CC[C@H]4[C@H](C)CC[C@@H]1[C@@]24OO3 [DHA, dihydroartemisinin, reference compound] |  |  | re-established normal growth |  |  |  | highly resistant |  |  |  | 
6 | C[C@H]1[C@@H](CC(=O)NCCCC(=O)N[C@@H](CC(=O)NC(C)(C)C)C(=O)NCCNC(=O)c2cc(-c3ccccc3F)ccc2F)O[C@@H]2O[C@@]3(C)CC[C@H]4[C@H](C)CC[C@@H]1[C@@]24O3 [Deoxy-ATZ4, (S)-N4-(tert-butyl)-N1-(2-(2′,4-difluoro-[1,1′-biphenyl]-3-carboxamido)ethyl)-2-(4-(2-((2R,3R,3aS,3a1R,6R,6aS,9S,10aR)-3,6,9-trimethyldecahydro-10aH-3a1,9-epoxyoxepino [4,3,2-ij]isochromen-2-yl)acetamido)butanamido)succinamide] |  |  |  |  |  |  | equally susceptible |  |  | potency comparable with that of PI01 | fold less potent against Dd2β6^A117D compared with Dd2 and Dd2K13^R539T (Dd2β6^A117D; EC50 fold change, three experiments (Figure 6B)): 5.6 fold; EC50 (HepG2 cells; 72 h cell viability, mean ± SD): 10.8 µM; EC50 (Pf Dd2^WT; 72 h growth inhibition in red blood cells, mean ± SD): 0.0216 ± 0.0014 µM; fold less potent against Dd2β6^A117DK13^R539T compared with Dd2 and Dd2K13^R539T (Dd2β6^A117DK13^R539T): 11.0 fold
7 | CC(C)(C)NC(=O)C[C@H](NC(=O)CCCNC(=O)OC(C)(C)C)C(=O)NCCNC(=O)c1cc(-c2ccccc2F)ccc1F [PI01, tert-butyl (S)-(4-((4-(tert-butylamino)-1-((2-(2′,4-difluoro-[1,1′-biphenyl]-3-carboxamido)ethyl)amino)-1,4-dioxobutan-2-yl)amino)-4-oxobutyl)carbamate] | 0.2 ± 0.046 | 0.121 ± 0.02 | re-established normal growth | 0.0074 ± 0.0002 | > 2.77 | 2 |  | 0.006 ± 0.0008 |  |  | fold less active on hu i-20S than on Pf20S (human i-20S β5i; ratio of IC50 values): ~ 30 fold; fold more resistant / reduced potency, Dd2β6^A117D versus parental Dd2 (Dd2β6^A117D): 16 fold; blocking of MV151 labeling of β5 [5]: dose dependently blocked labeling of β5; EC50 (HepG2 cells; Homo sapiens, HepG2, 72 h): > 100 µM; blocking of MV151 labeling of β5 (Pf20Sβ5^A49S): prevented PI01 and ATZ4 from inhibiting; blocking of MV151 labeling of β5 (Pf20Sβ6^A117D): prevented PI01 and ATZ4 from inhibiting; fold more resistant / reduced potency, Dd2β5^A49S versus parental Dd2 (Dd2β5^A49S): > 370 fold; fold less active on hu c-20S than on Pf20S (human c-20S β5c; ratio of IC50 values): ~300 fold; degradation of β-casein by i-20S/PA28α, non-dialyzed control (i-20S/PA28α): inhibited the degradation of β-casein; degradation of β-casein by i-20S/PA28α, dialyzed set (i-20S/PA28α): unimpeded degradation of β-casein
8 | CCN(CC)CCCC(C)Nc1ccnc2cc(Cl)ccc12 (stereo not shown) [chloroquine, reference compound] |  |  |  |  |  |  |  |  |  |  | parasite load (P. berghei ANKA lux): below the limit of detection
9 | C[C@H]1[C@@H](CC(=O)N[C@@H](CCCN=[N+]=[N-])C(=O)N[C@@H](CC(=O)NC(C)(C)C)C(=O)NCCNC(=O)c2cc(-c3ccccc3F)ccc2F)O[C@@H]2O[C@@]3(C)CC[C@H]4[C@H](C)CC[C@@H]1[C@@]24O3 [deoxy-ATZ-P1, (S)-2-((S)-5-azido-2-(2-((2R,3R,3aS,3a^1R,6R,6aS,9S,10aR)-3,6,9-trimethyldecahydro-10aH-3a^1,9-epoxyoxepino[4,3,2-ij]isochromen-2-yl)acetamido)pentanamido)-N^4-(tert-butyl)-N^1-(2-(2′,4-difluoro-[1,1′-biphenyl]-3-carboxamido)ethyl)succinamide] |  |  |  |  |  |  |  |  | minimal labeling of proteins and peptides | highly potent inhibitors | inhibition of Pf growth (Pf Dd2^WT): highly potent inhibitors
